# Measured values: ChEMBL document CHEMBL3865824, “New (E)-1-alkyl-1H-benzo[d]imidazol-2-yl)methylene)indolin-2-ones: Synthesis, in vitro cytotoxicity evaluation and apoptosis inducing studies” (Eur J Med Chem, 2016)
# Calls of active or inactive are those of the source. The rule behind the calls is not given here.
# Assays:
# MDA-MB-231 [1] = assay: Antimigratory activity against human MDA-MB-231 cells assessed inhibition of cell migration towards wound area at 2 to 4 uM up to 24 hrs by phase contrast microscopic analysis; assay type: functional, cell-based
# Outline: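 MDA-MB-231 seeded at 5×10^5 cells/well and grown 24 h to a confluent monolayer. Monolayer scratched with a 200 µL pipette tip and washed twice with PBS to remove non-adherent cells. Medium with compound at 1, 2 or 4 µM added. Wound closure photographed by phase contrast microscopy at 0 and 24 h after treatment.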
# MDA-MB-231 [2] = assay: Induction of apoptosis in human MDA-MB-231 cells assessed as formation of horse-shoe shaped nuclei at 2 uM after 24 hrs by AO/EB-dual staining based fluorescent microscopic analysis; assay type: functional, cell-based
# Outline: (§1)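 MDA-MB-231 plated at 1×10^6 cells/mL and treated at 1, 2 or 4 µM, with a DMSO control. Incubation time is given as 48 h in the methods and 24 h in the figure legend. AO and EB added at 10 µg/mL each. Cells viewed within 10 min by fluorescence microscopy (excitation 488 nm, emission 550 nm) at 200×.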
# MDA-MB-231 [3] = assay: Induction of apoptosis in human MDA-MB-231 cells assessed as formation of horse-shoe shaped nuclei at 1 to 4 uM after 24 hrs by DAPI dye-based fluorescent microscopic analysis; assay type: functional, cell-based
# Outline: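 MDA-MB-231 grown at 1×10^6 cells/well in 6-well plates and treated at 1.0, 2.0 or 4.0 µM for 24 h, with untreated controls. Cells washed twice with PBS, fixed in 4% paraformaldehyde and stained with 10 µg/mL DAPI. Nuclei examined by fluorescence microscopy (excitation 359 nm, emission 461 nm) at 200×.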
# MDA-MB-231 [4] = assay: Induction of apoptosis in human MDA-MB-231 cells assessed as cell membrane blebbing at 1 uM after 24 hrs by AO/EB-dual staining based fluorescent microscopic analysis; assay type: functional; outline: as §1
# [5] = Cytotoxicity against human PC3 cells assessed as reduction in cell viability after 48 hrs by MTT assay; assay type: functional, cell-based; conditions: PC-3, 48 h
# Outline: (§2)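 Cells grown in DMEM or MEM with 10% FBS at 37 °C, 5% CO2. Seeded at 1×10^4 cells/well, incubated 48 h, then exposed to compound for 48 h with vehicle control. MTT (5 mg/mL stock) added for 4 h; formazan dissolved in DMSO, absorbance read at 570 nm. Preliminary screen at 50 µM. Compounds giving >50% inhibition were tested for dose-response curves; IC50 derived by linear regression of % inhibition versus concentration. Mean of three independent experiments in triplicate.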
# [6] = Cell cycle arrest in human MDA-MB-231 cells assessed as accumulation at G2/M phase after 24 hrs by propidium iodide staining based FACS analysis; assay type: functional; conditions: in the assay text read “G0/G1” for “G2/M”
# Outline: (§3)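 MDA-MB-231 at 1×10^6 cells/well treated with 1, 2 or 4 µM for 24 h, with a DMSO control. Cells harvested by trypsin, washed with PBS and fixed in 70% ethanol for 30 min at 4 °C. Stained 15 min at room temperature in the dark with PI buffer containing Triton X and DNase-free RNase A. Analysed by flow cytometry; G0/G1, S and G2/M fractions quantified.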
# [7] = Cytotoxicity against human MCF7 cells assessed as growth inhibition at 50 uM after 48 hrs by MTT assay relative to control; assay type: functional; conditions: MCF7, 48 h, read-out: GI; outline: as §2
# MDA-MB-231 [8] = assay: Induction of apoptosis in human MDA-MB-231 cells assessed as destructive fragmentation of chromatin at 4 uM after 24 hrs by AO/EB-dual staining based fluorescent microscopic analysis; assay type: functional, cell-based; outline: as §1
# [9] = Cytotoxicity against human A549 cells assessed as reduction in cell viability after 48 hrs by MTT assay; assay type: functional, cell-based; conditions: A549, 48 h; outline: as §2
# MDA-MB-231 [10] = assay: Induction of apoptosis in human MDA-MB-231 cells assessed as early apoptotic cells at 4 uM after 24 hrs by Annexin V-FITC/propidium iodide-staining based FACS analysis (reference value: 4.1 %); assay type: functional
# [11] = Cell cycle arrest in human MDA-MB-231 cells assessed as accumulation at G2/M phase at 2 uM after 24 hrs by propidium iodide staining based FACS analysis (reference value: 26 %); assay type: functional; outline: as §3
# [12] = Cytotoxicity against […] cells assessed as reduction in cell viability after 48 hrs by MTT assay; assay type: functional, cell-based; conditions: 4T1, 48 h; outline: as §2
# MDA-MB-231 [13] = assay: Induction of apoptosis in human MDA-MB-231 cells assessed as late apoptotic cells at 1 uM after 24 hrs by Annexin V-FITC/propidium iodide-staining based FACS analysis (reference value: 3.6 %); assay type: functional
# [14] = Cytotoxicity against human MCF7 cells assessed as reduction in cell viability after 48 hrs by MTT assay; assay type: functional, cell-based; conditions: MCF7, 48 h; outline: as §2
# MDA-MB-231 [15] = assay: Induction of apoptosis in human MDA-MB-231 cells assessed as loss of mitochondrial membrane potential after 24 hrs by rhodamine-123 -based spectrofluorometric analysis; assay type: functional, cell-based
# Outline: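 MDA-MB-231 seeded at 5×10^5 cells/mL and allowed to adhere overnight, then treated at 1, 2 or 4 µM for 24 h. Cells collected by trypsin, washed, and stained with rhodamine-123 (10 µg/mL) in PBS for 30 min at room temperature. Cells washed twice and fluorescence read at excitation 480 nm, emission 530 nm. Mean ± SD of three independent experiments in triplicate.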
# [16] = Cytotoxicity against human MDA-MB-231 cells assessed as growth inhibition at 50 uM after 48 hrs by MTT assay relative to control; assay type: functional; conditions: MDA-MB-231, 48 h, read-out: GI; outline: as §2
# [17] = Cytotoxicity against human BT549 cells assessed as reduction in cell viability after 48 hrs by MTT assay; assay type: functional, cell-based; conditions: BT-549, 48 h; outline: as §2
# MDA-MB-231 [18] = assay: Induction of apoptosis in human MDA-MB-231 cells assessed as loss of mitochondrial membrane potential at 4 uM after 24 hrs by rhodamine-123 -based spectrofluorometric analysis relative to control; assay type: functional
# Outline: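 MDA-MB-231 cells were plated at 5×10^5 cells/mL in 6-well plates, left to adhere overnight, then treated 24 h at 1, 2 and 4 μM. Cells were trypsinized, washed in PBS and loaded with rhodamine-123 (10 μg/mL) in PBS for 30 min at room temperature. After two PBS washes, fluorescence was read by spectrofluorometer (ex 480/em 530 nm). Loss is expressed against control; three independent experiments in triplicate.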
# MDA-MB-231 [19] = assay: Induction of apoptosis in human MDA-MB-231 cells assessed as decrease in Bcl2 expression after 24 hrs by Western blot analysis; assay type: functional, cell-based
# Outline: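 MDA-MB-231 treated at 1, 2 or 4 µM for 24 h. Whole-cell extracts prepared in RIPA buffer. Blots probed with rabbit anti-caspase-3, anti-Bcl2 and anti-β-actin (1:1000) and anti-Bax (1:500), then HRP secondaries and ECL detection. Membranes stripped and reprobed. Bands quantified by densitometry as fold change versus control. Mean ± SEM, n=3.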
# [20] = Selectivity ratio of IC50 for human MCF10A cells to IC50 for […] cells; assay type: ADME, cell-based, MCF-10A; conditions: MCF10A cells versus 4TI cells, read-out: Ratio IC50
# [21] = Cytotoxicity against human MCF10A cells assessed as reduction in cell viability after 48 hrs by MTT assay; assay type: toxicity, cell-based, MCF-10A; outline: as §2
compound,measurement,setting,value
CC(C)n1c(/C=C2/C(=O)Nc3ccc(Br)cc32)nc2ccccc21,inhibition,MDA-MB-231 [1],Active
same,Activity,MDA-MB-231 [2],Active
same,Activity,MDA-MB-231 [3],Active
same,Activity,MDA-MB-231 [4],Active
same,IC50,[5],10.7 µM
same,Activity,[6],Dose-dependent effect
same,inhibition of growth at 50 µM,[7],> 50%
same,Activity,MDA-MB-231 [8],Active
same,IC50,[9],8.63 µM
same,Activity,MDA-MB-231 [10],23.4%
same,Activity,[11],18.9%
same,IC50,[12],5.96 µM
same,Activity,MDA-MB-231 [13],4.7%
same,IC50,[14],14.9 µM
same,Activity,MDA-MB-231 [15],Dose-dependent effect
same,inhibition of growth at 50 µM,[16],> 50%
same,IC50,[17],13.7 µM
same,Activity,MDA-MB-231 [18],38.5%
same,Activity,MDA-MB-231 [19],Dose-dependent effect
same,selectivity ratio,[20],9.5
same,IC50 at 48 h,[21],56.9 µM
